Experimental findings from ChEMBL document CHEMBL1149434 (J Med Chem, 2006) are described below.

Molecules are shown by their SMILES. The source made the active and inactive calls. The rule behind the calls is not given here.

Assay [1] has as its system RAW264.7. As to the kind of experiment: Ability to suppress the production of reactive oxygen intermediates by activated RAW 264.7 macrophages from BALB/c mice at 8 ug/ml. It counts as functional. The method, boiled down:
(§1)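 RAW 264.7 cells were grown in DMEM with 5% FCS and LPS-activated (1 µg/mL, 24 h). Cells (5 × 10^5 in 0.5 mL) were incubated 24 h with cannabinoids dissolved in ethanol and diluted in Hanks. Luminol and zymosan were then added and chemiluminescence was read immediately. Mean ± SD of three pooled experiments.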

Assay [2] concerns RAW264.7. As to the kind of experiment: Ability to suppress the production of reactive oxygen intermediates by activated RAW 264.7 macrophages from BALB/c mice at 4 ug/ml. Type of assay: functional, Mus musculus. The method, boiled down:
as §1

In assay [3] the test system is Peritoneal macrophage cell. As to the kind of experiment: Ability to suppress […] production by LPS-activated peritoneal macrophages form C57BL/6 mice at 8 ug/ml. It counts as functional, cell-based. The following applies: Mus musculus. In a few lines: (§2)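 Elicited peritoneal macrophages were prepared as for TNF. They were exposed to ethanol-dissolved cannabinoids diluted in DMEM, plus LPS 1 µg/mL, for 24 h. Nitrite in 100 µL supernatant was mixed with an equal volume of Griess reagent for 10 min at room temperature and read at 550 nm. Values came from a nitrite standard curve. Mean ± SD of three pooled experiments.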

For assay [4], the system named is Peritoneal macrophage cell. As to the kind of experiment: Ability to suppress […] production by LPS-activated peritoneal macrophages form C57BL/6 mice at 4 ug/ml. Type of assay: functional, cell-based. The note with it: Mus musculus. In a few lines:
as §2

Assay [5] concerns Peritoneal macrophage cell. Description: Ability to suppress TNFalpha production by LPS-activated peritoneal macrophages form C57BL/6 mice at 8 ug/ml. Type of assay: functional.
A further assay concerns the target Cannabinoid receptor 1 (Rattus norvegicus, UniProt P20272). As to the kind of experiment: Displacement of [3H]HU243 from CB1 receptor in Sabra rat brain.
Assay [6] deals with Peritoneal macrophage cell. Description: Ability to suppress […] production by LPS-activated peritoneal macrophages form C57BL/6 mice at 1 ug/ml. It counts as functional, cell-based. The following applies: Mus musculus. The method, boiled down: as §2
In assay [7] the test system is Peritoneal macrophage cell. As to the kind of experiment: Ability to suppress TNFalpha production by LPS-activated peritoneal macrophages form C57BL/6 mice at 4 ug/ml. Type of assay: functional, cell-based. The following applies: Mus musculus.

Sequence of Cannabinoid receptor 1 (P20272 whole entry): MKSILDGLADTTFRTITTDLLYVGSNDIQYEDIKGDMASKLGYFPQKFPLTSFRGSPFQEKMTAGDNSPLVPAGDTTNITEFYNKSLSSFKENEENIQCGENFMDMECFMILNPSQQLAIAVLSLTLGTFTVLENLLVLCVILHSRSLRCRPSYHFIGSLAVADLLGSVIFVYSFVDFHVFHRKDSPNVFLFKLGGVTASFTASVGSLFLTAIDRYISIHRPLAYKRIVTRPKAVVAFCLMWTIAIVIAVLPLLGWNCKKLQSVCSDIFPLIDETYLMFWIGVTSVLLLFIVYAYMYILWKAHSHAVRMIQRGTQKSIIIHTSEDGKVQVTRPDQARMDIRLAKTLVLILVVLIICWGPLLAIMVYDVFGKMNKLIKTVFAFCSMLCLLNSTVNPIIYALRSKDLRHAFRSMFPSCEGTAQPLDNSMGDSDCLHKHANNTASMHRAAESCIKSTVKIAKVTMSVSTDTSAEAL

Regarding `C=C(C)[C@@H]1CCC(C)=C[C@H]1c1c(O)cc(CCCCC)cc1O` [CANNABIDIOL], the result (in the assay with RAW264.7 [1] (Mus musculus); in assay [3]; in assay [4]; in assay [5] (Mus musculus)) was Active. This compound also displayed an Activity in the assay on RAW264.7 [2] of 12%.

`CCCCCc1cc(O)c(C2CC(C)CC[C@H]2C(C)C)c(O)c1` (some centres not stated) displayed a Ki at Cannabinoid receptor 1 of 145 nM. Also, the result (in the assay on RAW264.7 [2] (Mus musculus); in assay [6]; in assay [3]; in assay [4]; in assay [7]) was Active.

Regarding `C=C(C)[C@@H]1CCC(C)=CC1c1c(O)cc(C(C)(C)CCCCCC)cc1O` (some centres not stated), the figures for the Activity (in the assay with RAW264.7 [1]; in assay [5]) were 60% and 73%, respectively. At Cannabinoid receptor 1, the Ki is > 10000 nM. For the same compound, the result (in the assay with RAW264.7 [2] (Mus musculus); in assay [3]; in assay [4]; in assay [7]) was Active.

For `CCCCCc1cc(O)c(C2C=C(C)CC[C@H]2C(C)C)c(O)c1` (some centres not stated), the Ki on Cannabinoid receptor 1 is > 1000 nM. Further, the result (with RAW264.7 [2] (Mus musculus); in assay [3]; in assay [4]; in assay [7]) was Active.

On to `C=C(C)[C@@H]1CCC(C)CC1c1c(O)cc(CCCCC)cc1O` (some centres not stated), for which the outcome in assay [3] and in assay [4] was Active.

In the assay on RAW264.7 [1], `CCCCCCC(C)(C)c1cc(O)c(C2CC(C)CC[C@H]2C(C)C)c(O)c1` (some centres not stated) yielded an Activity of 25%. The same compound showed a Ki on Cannabinoid receptor 1 of 17 nM. Moreover, the result in assay [5] (Mus musculus) was inactive.

`CCCCCCC(C)(C)c1cc(O)c(C2C=C(C)CC[C@H]2C(C)C)c(O)c1` (some centres not stated): the result (with RAW264.7 [1] (Mus musculus); in the assay on RAW264.7 [2] (Mus musculus); in assay [5] (Mus musculus)) was inactive. Also, on Cannabinoid receptor 1, the Ki came to 124 nM.
